How the values were obtained:
HeLa cells = assay: Phototoxicity, resazurin cell viability assay after 525 nm irradiation; type: cell-based
Outline: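 HeLa, 2×10^4 per well in DMEM (2.5 % FBS), 21 h before dosing. Turn-off or turn-on peptide photosensitizers in water/12.5 % MeCN, 4.00–0.03 μm final, triplicate, 2 h. Irradiated at 525 nm by LED array, 69.4±0.6 W m−2 for 160 s, then 18 h. Resazurin fluorescence viability; IC50 by four-parameter variable-slope log(inhibitor)–response fit; untreated and vehicle controls; ≥2 independent experiments.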

PC-3 cells = assay: Phototoxicity, resazurin cell viability assay after 525 nm irradiation; type: cell-based
[1] = in MeOH; cited from earlier work

Molecule	phototoxicity variation turn-off/turn-on (IC50 6OFF / IC50 6ON) (HeLa cells) [fold]	OFF/ON ratio (IC50 6OFF / IC50 6ON) (PC-3 cells) [fold]	Φ Δ of the reference photosensitizers [1]
CCCCCCCCCCCCCCCC(=O)NCCCC[C@H](NC(=O)[C@H](CSCC(=O)NCc1cn(CCOc2ccc(C3=C4C(C)=C(I)C(C)=[N+]4[B-](F)(F)n4c(C)c(I)c(C)c43)cc2)nn1)NC(=O)c1ccc(-c2nnc(C)c3c2CCC(O)CCC3)cc1)C(=O)N[C@@H](CCCNC(=N)N)C(=O)N[C@@H](CCCNC(=N)N)C(=O)N[C@@H](CCCNC(=N)N)C(=O)N[C@@H](CCCNC(=N)N)C(N)=O (stereo partly shown) [6ON, [TCO:Tz]‐C(2I‐BODIPY)‐K(PA)RRRR‐CONH2]	3.8	3.3	
O=C([O-])c1c(Cl)c(Cl)c(Cl)c(Cl)c1-c1c2cc(I)c(=O)c(I)c-2oc2c(I)c([O-])c(I)cc12.[Na+].[Na+] [rose bengal]			0.76
Erythrosine B			0.6

From publication PMC7496803 (Chemistry (Weinheim an Der Bergstrasse, Germany), 2020)
